NR3A LBD binder = binders of NR3A ligand-binding domain, primary screen, biophysical, differential scanning fluorimetry, uHTS | Glutamate receptor ionotropic, NMDA 3A (GRIN3A) ligand-binding domain | NR3A LBD differential scanning fluorimetry, Tm shift; 0% = protein alone, 100% = glycine-bound protein | Tm shift relative to glycine control, % at 25 µM | hit rate 2.5% among 340,000 | AID 1259313, 2017;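 active means melting temperature shift of at least 10% of the positive control shift, at one fixed dose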
NadD block = inhibitors of S. aureus NadD, primary screen, biochemical, colorimetric, uHTS. Nicotinate-nucleotide adenylyltransferase NadD (Staphylococcus aureus N315). purified NadD enzyme, colorimetric absorbance read-out. inhibition, % at 20 µM. hit rate 0.78% among 360,000; in the data active means inhibition above about 26%
SENP1 FRET inh = human SENP1 catalytic domain inhibitors, primary screen, biochemical, FRET, uHTS | AID 624204, 2012 | Sentrin-specific protease 1 (Homo sapiens), Q9P0U3 | inhibition, % at 10 µM | recombinant SENP1 catalytic domain, CyPet-SUMO1-YPet FRET cleavage | hit rate 0.21% among 360,000;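 active means inhibition at least 30% at 10 µM, raw YFP signal under a set limit, fluorescence ratio 0.5 to 1.5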
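system = hSENP1 catalytic domain, recombinant | reagent = SFCypet-SUMO1-SFYpet substrate at 25 nM | doses = one dose per compound, 10 µM, 0.5% DMSO | incubation = enzyme reaction for 50 min at room temperature, dark | measured by = FRET, CFP and YFP emission | controls = no-enzyme low, enzyme-DMSO high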
UCH37 DUB inh = inhibitors of human UCH37 deubiquitinase, primary screen, biochemical, Ub-AMC cleavage, fluorescence; Ubiquitin carboxyl-terminal hydrolase isozyme L5 (Homo sapiens), Q9Y5K5; purified proteasome/UCH37; inhibition, % (test concentration not listed); hit rate 0.33% among 330,000;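 active means mean inhibition over replicate wells above about 20%, limit read from the data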
Target sequence (Q9Y5K5 whole entry, looked up): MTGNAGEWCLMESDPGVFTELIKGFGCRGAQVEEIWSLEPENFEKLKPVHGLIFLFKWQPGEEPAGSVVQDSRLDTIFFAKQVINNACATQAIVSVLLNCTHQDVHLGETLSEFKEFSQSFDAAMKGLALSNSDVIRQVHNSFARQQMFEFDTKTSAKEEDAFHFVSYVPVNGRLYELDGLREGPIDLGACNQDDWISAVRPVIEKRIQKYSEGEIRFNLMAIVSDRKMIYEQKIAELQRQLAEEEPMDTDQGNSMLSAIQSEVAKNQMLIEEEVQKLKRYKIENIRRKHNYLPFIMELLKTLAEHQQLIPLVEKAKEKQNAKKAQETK
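Reagent: Ub-AMC substrate; assay system: Proteasome-associated human UCH37 deubiquitinase; controls: no-proteasome and no-compound wells; read-out: % inhibition of Ub-AMC cleavage fluorescence; timing: 30 min preincubation with enzyme, 25 min cleavage at room temperature; signal: AMC fluorescence from Ub-AMC cleavage, excitation 355 nm, emission 460 nm; buffer or medium: Tris-HCl pH 7.4 plus ovalbumin, ATP-MgCl2, DTT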
ATG4B inh = ATG4B protease inhibitors, primary screen, biochemical, fluorescence, uHTS | ATG4B cleavage of LC3-PLA2, NBD-HPC fluorescence, 1 h | Cysteine protease ATG4B (Homo sapiens), Q9Y4P1 | hit rate 0.51% among 340,000 | AID 504462, 2011 | inhibition, % at 8.33 µM; in the data active means inhibition above about 40%
Target sequence (Q9Y4P1 whole entry, looked up): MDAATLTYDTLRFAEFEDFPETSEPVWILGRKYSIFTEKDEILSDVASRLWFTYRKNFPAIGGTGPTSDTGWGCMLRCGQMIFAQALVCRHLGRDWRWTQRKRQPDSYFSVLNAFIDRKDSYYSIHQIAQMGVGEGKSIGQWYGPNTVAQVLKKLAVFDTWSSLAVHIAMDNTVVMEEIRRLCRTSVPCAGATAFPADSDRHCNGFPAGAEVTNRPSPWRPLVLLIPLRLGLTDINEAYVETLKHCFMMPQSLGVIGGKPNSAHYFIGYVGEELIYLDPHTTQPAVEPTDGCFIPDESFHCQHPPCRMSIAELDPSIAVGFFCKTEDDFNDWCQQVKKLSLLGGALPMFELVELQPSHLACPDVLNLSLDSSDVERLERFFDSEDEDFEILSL
NadD conf = inhibitors of S. aureus NadD, confirmation, biochemical, colorimetric, single concentration; shares compounds with NadD block; purified S. aureus NadD, colorimetric enzyme assay; inhibition, % at 20 µM; hit rate 13% among 2,000; AID 624309, 2012; in the data active means inhibition mostly above about 42%, no sharp cut-off; inactive means mostly below about 42%
Of the large screens only hits and unclear results are named; the others gave an inactive call (follow-up assays come after a bar, where shown). Compounds with a hit are over-represented: about 3.6% of the library has one in this group of screens.

COc1ccc2nc(-n3c(O)c(C4=c5ccccc5=NC4=O)[nH]c3=S)sc2c1	NR3A LBD binder 16.7, NadD block 51.7 | NadD conf inactive
CCCCCC(=O)Nc1nc(C)c(-c2csc(Nc3cc(Cl)ccc3OC)n2)s1	NadD block 42 | NadD conf inactive
CCOc1cc(/C=C(\CC(=O)O)c2nc3ccccc3s2)ccc1OCC(=O)Nc1cccc(C(F)(F)F)c1	NadD block 37 | NadD conf inactive
O=C(NCCc1c[nH]c2ccccc12)c1cc2sccc2n1Cc1ccccc1	none
O=C(NCCc1ccccc1)c1c(O)c2cccc3c2n(c1=O)CC3	none
CC(=O)Nc1ccc(-c2cc(-c3ccc(NC(C)=O)cc3)nc(-c3ccccc3)n2)cc1	none (no result: NR3A LBD binder)
O=C(N/N=C/c1cc([N+](=O)[O-])ccc1Cl)c1cc(-c2ccccc2)nc2ccccc12	NadD block 36 (no result: UCH37 DUB inh) | NadD conf inactive
O=C(CCN1C(=O)S/C(=C\c2cccs2)C1=O)Nc1nccs1	none
O=S(=O)(c1ccc2c(c1)C(=NO)c1cc(S(=O)(=O)N3CCCCC3)ccc1-2)N1CCCCC1	NadD block 34 | NadD conf inactive
COc1cccc(-n2c(SCC(=O)N3CCc4ccccc43)nnc2-c2c[nH]c3ccccc23)c1	NadD block 38 | NadD conf inactive
O=C(Oc1c(-c2ccccc2)c(=O)n2c3c(cccc13)CC2)c1cccc([N+](=O)[O-])c1	none (no result: UCH37 DUB inh)
Cc1ccc(-c2csc(NC(=O)CSc3nnc4c(n3)[nH]c3ccccc34)n2)cc1	NR3A LBD binder 21.4, NadD block 58.4 | NadD conf inactive
C(=NN1CCN(c2ccccn2)CC1)c1cccc2ccccc12	none (no result: NR3A LBD binder, NadD block, SENP1 FRET inh, ATG4B inh)
COc1ccc(-c2cc(C(=O)NNC(=S)NC(=O)c3c(-c4ccccc4)noc3C)[nH]n2)cc1	NadD block 42 | NadD conf 52
Cc1ccc(C)c(N2CCN(S(=O)(=O)c3ccc4[nH]c(=O)c(=O)[nH]c4c3)CC2)c1	NadD block 32 | NadD conf 54
COc1ccc(OC[C@@H](O)CNC(=O)c2cccc3c2C(=O)c2ccc(-c4ccc(F)cc4OCc4ccccc4)cc2S3(=O)=O)cc1	NadD block 35 | NadD conf inactive
CC(C)(C)S(=O)N1Cc2cc(C(=O)Nc3ccc(-c4ccccc4)cc3)nc(-c3cccc(-c4cc5ccccc5o4)c3)c2[C@@H]1CCO (some centres not stated)	NadD block 35.3 (no result: NR3A LBD binder, UCH37 DUB inh, ATG4B inh) | NadD conf inactive
Cc1cccc(NC(=S)NC(=O)/C=C/c2ccco2)c1	none
O=C(O)c1cc(S(=O)(=O)Nc2ccccc2C(=O)O)ccc1O	none (no result: UCH37 DUB inh)
CCOc1ccc(NC(=O)c2cccc(-n3cccc3)c2)cc1S(=O)(=O)N1CCOCC1	NadD block 32.2 (no result: NR3A LBD binder, UCH37 DUB inh, ATG4B inh) | NadD conf inactive
O=C(O)c1ccc(NC2=C(Cl)C(=O)c3ccccc3C2=O)cc1	none
CC(C)c1ccc(OCC(=O)NNC(=S)NC(=O)c2cccs2)c(Br)c1	NadD block 25.4 | NadD conf inactive
CCOC(=O)/C=C(\C)Sc1cc(=O)oc2ccccc12	none
Cc1cccc(C=Nn2c(C3CCCCC3)n[nH]c2=S)c1	none (no result: NR3A LBD binder, NadD block, SENP1 FRET inh, ATG4B inh)
CCCCOc1ccc(C=NNc2cc(N3CCOCC3)nc(C)n2)cc1	none (no result: NR3A LBD binder, NadD block, SENP1 FRET inh, ATG4B inh)
O=C(/C=C/c1ccco1)NC(=S)Nc1cccc(-c2nc3ccccc3s2)c1	NadD block 62.2 | NadD conf inactive
NC(=O)c1ccc(NCCc2cccs2)cc1	none (no result: NR3A LBD binder, UCH37 DUB inh, ATG4B inh)
Cc1ccc(S(=O)(=O)N[C@H](C(=O)OCC(=O)NC(=O)Nc2ccc3c(c2)OCCO3)C(C)C)cc1	none
Cc1c(/C=C2\SC(=O)N(CC(=O)Nc3ccc4c(c3)OCO4)C2=O)c2ccccc2n1C	none
COc1ccccc1OCC(=O)NN=C1CCc2ccccc21	none (no result: NR3A LBD binder, NadD block, SENP1 FRET inh, ATG4B inh)
Cc1ccc(Cl)cc1N1CCN(S(=O)(=O)c2ccc3c(c2)CC(=O)N3C)CC1	NadD block 29 | NadD conf inactive
COc1ccc(-n2c(SCC(=O)Nc3ccccc3)nnc2-c2ccc(NS(=O)(=O)c3ccc(C)cc3)cc2)cc1	NadD block 48.9 | NadD conf inactive
CCOc1ccc(NC(=O)c2ccc(N3CC4CC(C3)c3cccc(=O)n3C4)c(NC(=O)c3cccnc3)c2)cc1 (configuration not stated)	none
S=c1[nH]nc(Nc2cccc3ccccc23)s1	NadD block 37.2 | NadD conf inactive
O=C(Nc1nccs1)c1cccc(N2C(=O)c3cccc4c([N+](=O)[O-])ccc(c34)C2=O)c1	NadD block 37.5 | NadD conf inactive
Oc1ccc(Nc2nnc(-c3ccc(O)cc3)c3ccccc23)cc1	none
O=C(NCc1cccc2ccccc12)c1cccs1	none
C=CCNC(=O)C(=O)N/N=C/c1cccc(Br)c1	none (no result: UCH37 DUB inh)
COc1ccc(Oc2c(OC)cc(NCc3ccc(CN)cc3)c3ncccc23)cc1	NadD block 70.1 (no result: NR3A LBD binder, UCH37 DUB inh, ATG4B inh) | NadD conf 65.8
O=C(CN1CCCc2ccccc21)NC(=O)NCc1ccco1	none
COc1ccc(NC(=O)c2ccc3c(c2)S(=O)(=O)c2ccccc2C3=O)cc1	none
O=C(O)C1CC=CCC1C(=O)N1CCN(c2nc(-c3ccccc3Cl)c3cc(Br)ccc3n2)CC1 (configuration not stated)	NadD block 35.8 | NadD conf inactive
N#Cc1c(NC(=O)CSc2nnc(-c3ccco3)n2-c2ccccc2)sc2c1CCC2	NadD block 40.8 | NadD conf inactive
CCOC(=O)C1=C(CC)Nc2ccccc2N=C1NC(=O)c1cc(S(=O)(=O)N2CCOCC2)ccc1C	none
NC(=O)[C@H]1CC2(CC(c3cccc(NC(=O)CC(c4ccccc4)c4ccccc4)c3)=NO2)CN1C(=O)c1ccccc1C(=O)c1ccccc1 (some centres not stated)	NadD block 44.1 | NadD conf inactive
COC(=O)c1ccc(C2/C(=C(\O)c3cccc(OC)c3)C(=O)C(=O)N2CCCN2CCOCC2)cc1 (configuration not stated)	none
CCCC(=O)Nc1nc(C)c(-c2csc(Nc3ccccc3OC)n2)s1	none
Cc1nc2ccccc2c(=O)n1N=Cc1ccc(O)c(O)c1O	none (no result: NR3A LBD binder, NadD block, SENP1 FRET inh, ATG4B inh)
COc1ccc(-n2c(SCC(=O)Nc3sc4c(c3C#N)CCCC4)nnc2-c2ccccc2OC)cc1	NadD block 40.6 | NadD conf inactive
COc1ccc(-n2c(SCC(=O)N3CCCCC3)nc3ccccc3c2=O)cc1	none
Cc1ccc(NC(=O)COC(=O)Cc2c[nH]c3ccccc23)cc1C	none
O=C(CCN1C(=O)/C(=C\c2ccccc2)SC1=S)Nc1ccc(C(=O)O)cc1	none
NS(=O)(=O)c1cccc(NS(=O)(=O)c2ccc(/C=C/C(=O)OCC(=O)c3ccc(Br)cc3)cc2)c1	none

Source: PubChem
